bIAP activator = increases bovine intestinal alkaline phosphatase activity. purified bovine IAP, CDP-star luminescence, 30 min; hits give high values; fold of DMSO-control signal, blank-subtracted. activation factor at 20 µM. actives 0.17% (n = 200,000);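 active means activation factor of 2 or more at 20 µM, a signal rise over negative controls twice the positive control's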
mIAP block = blocks mouse intestinal alkaline phosphatase; purified mouse IAP, CDP-Star luminescence, 30 min; inhibition, % at 10 µM; actives 0.2% (n = 330,000);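 active means inhibition of at least 40% at 10 µM in the primary screen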
bIAP inh = blocks bovine intestinal alkaline phosphatase activity | inhibition, % at 20 µM | purified bovine IAP, CDP-star luminescence, 30 min | 190,000 tested, under 10 active;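 active means over 50% inhibition of intestinal alkaline phosphatase at 20 µM in the single-dose screen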
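System: purified bovine intestinal alkaline phosphatase (IAP) enzyme; Input: IAP diluted 1/65,000,000 in the well; Measured by: CDP-star luminescence signal; Compound dosing: 20 µM single dose; Incubation: 30 min reaction at room temperature.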
hIAP act = increases human intestinal alkaline phosphatase activity; actives 0.16% (n = 330,000); P09923; activation factor at 10 µM; purified human IAP, CDP-Star luminescence, 30 min; hits give high values; 1 = vehicle-only enzyme, 0 = enzyme-free background;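 active means activation factor of the enzyme at least 2-fold when tested at 20 µM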
Target sequence (P09923 whole entry, looked up): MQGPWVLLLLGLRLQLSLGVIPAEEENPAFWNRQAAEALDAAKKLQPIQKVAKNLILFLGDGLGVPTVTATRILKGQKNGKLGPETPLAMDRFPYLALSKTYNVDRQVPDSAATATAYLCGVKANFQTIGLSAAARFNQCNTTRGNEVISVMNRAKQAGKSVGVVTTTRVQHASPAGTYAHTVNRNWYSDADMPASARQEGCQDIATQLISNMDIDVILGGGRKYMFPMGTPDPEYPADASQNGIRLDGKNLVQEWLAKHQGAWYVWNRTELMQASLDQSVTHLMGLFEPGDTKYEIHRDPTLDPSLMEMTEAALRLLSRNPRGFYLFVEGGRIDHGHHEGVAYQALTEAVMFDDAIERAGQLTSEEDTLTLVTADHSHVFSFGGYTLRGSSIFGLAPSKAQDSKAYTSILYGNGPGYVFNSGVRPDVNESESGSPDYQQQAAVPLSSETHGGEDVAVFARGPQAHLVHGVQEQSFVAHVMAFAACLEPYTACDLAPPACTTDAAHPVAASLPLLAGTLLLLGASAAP
mIAP act = increases mouse intestinal alkaline phosphatase activity; muIAP, CDP-Star luminescence, 30 min; hits give high values; 1 = vehicle-only enzyme signal, 0 = enzyme-free wells; activation factor at 10 µM; actives 0.24% (n = 330,000); AID 2805;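 active means activation factor of at least 2 at 20 µM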
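System: mouse IAP enzyme. Reagent: CDP-Star chemiluminescent phosphatase substrate. Benchmarks: DMSO wells, no-enzyme wells. Times: 30 min enzyme-substrate-compound incubation at room temperature. Detection: luminescence from enzymatic CDP-Star hydrolysis. Doses: test compounds delivered from DMSO solution.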
hIAP block = human IAP inhibition. purified IAP, CDP-Star luminescence, 30 min. inhibition, % at 10 µM. actives 0.12% (n = 330,000). AID 2544;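 active means inhibition reaching a set limit with compound at 10 µM in the primary screen, cut at about 35% in these data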
mIAP inh conf = mouse IAP inhibition confirmation; inhibition, % at 10 µM; actives 4.7% (n = 11,000); shares compounds with mIAP block; AID 434971; purified mouse IAP, CDP-Star luminescence, 30 min;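 active means inhibition of at least 40% at 10 µM in either of the two replicates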
Hits are given with their value; i = inactive; nt = no result given. Sampled rows, rich in hits. Any-hit rate of the full collection: about 0.77%.

SMILES | bIAP activator | mIAP block | bIAP inh | hIAP act | mIAP act | hIAP block | mIAP inh conf
Cc1cc(/C=C2\SC(=S)NC2=O)c(C)n1-c1ccc(O)cc1 | nt | 72.7 | nt | i | i | i | 70.8
Cc1ccc(NC(=S)NC2CCSc3ccccc32)cc1C (stereo not given) | nt | i | nt | i | 4.75 | i | i
O=C(CCCc1ccccc1)Nc1ccnn1C1CCN(Cc2ccccc2F)CC1 | nt | i | nt | i | i | i | nt
CC(C)c1c(C(=O)N/N=C/c2ccc3c(c2)OCO3)nnn1-c1nonc1N | nt | i | nt | i | i | i | nt
CC1(C)NC(=O)N(CC(=O)N2CCN(S(=O)(=O)c3cc(Cl)ccc3Cl)CC2)C1=O | nt | i | nt | i | i | i | nt
CCC(C)(C)NC(=O)C(c1ccccc1F)N(C(=O)c1ccn[nH]1)c1ccccc1 (stereo not given) | i | i | i | i | i | i | nt
O=C1NN(c2cccc(Br)c2)C(=O)/C1=C/c1ccc(-c2cc([N+](=O)[O-])ccc2O)o1 | nt | 45 | nt | i | i | i | 47
CN(C(=O)CSc1nc(N)c2c3c(sc2n1)CSC(C)(C)C3)c1ccccc1 | i | i | i | i | i | i | nt
CSc1nnc(-c2ccccc2)c(-c2ccccc2)n1 | nt | i | nt | i | i | i | nt
CC(C)(C)OC(=O)N[C@@H](COCc1ccccc1)C(=O)N[C@@H](CO)[C@H](O)[C@@H]1C[C@@H]1C(=O)N1CCCC1 | nt | i | nt | i | i | i | nt
CCCCOc1ccc(C(=O)NNC(=S)NC(=O)CC)cc1 | i | nt | i | nt | nt | nt | nt
COc1ccc(N(C(=O)C2CSC(=O)C2)C(C(=O)NC(C)(C)C)c2ccncc2)cc1 (stereo not given) | i | i | i | i | i | i | nt
CC1CN(Cc2ccccc2)c2ccccc2NC1=S (stereo not given) | i | i | i | i | i | i | nt
COc1cccc(NC(=O)NC(C)C2CC3CCC2C3)c1 (stereo not given) | i | i | i | i | 2.7 | i | i
COc1cccc(-c2csc(NC(=O)Nc3ccccc3)n2)c1 | nt | i | nt | i | 3.2 | i | i
NNC(=O)c1oc2nc(-c3ccco3)cc(-c3ccco3)c2c1N | nt | 62 | nt | i | i | i | 72
O=C(N/N=C/c1ccc(O)c(O)c1O)/C(=C/c1ccc([N+](=O)[O-])cc1)NC(=O)c1ccccc1 | i | 54.8 | i | i | i | i | 59.5
CCOc1ccc2nc(N3CCC(C(=O)N4CCN(c5ccccn5)CC4)CC3)sc2c1 | i | i | i | i | i | i | nt
CCCCNC(=O)Oc1c(Br)cc2sc(=O)oc2c1Br | nt | 78 | nt | i | i | i | 81
CCOC(=O)c1ccc(NC(=O)c2nc[nH]c2C(=O)NCCCCNC(=O)c2[nH]cnc2C(=O)Nc2ccc(C(=O)OCC)cc2)cc1 | nt | i | nt | i | i | i | nt
O=c1c2c(O)cc(O)cc2oc2c(O)ccc(O[C@H]3O[C@@H](CO)[C@H](O)[C@@H](O)[C@@H]3O)c12 | nt | i | nt | i | i | i | nt
O=C(Nc1cccc(S(=O)(=O)N2CCCCC2)c1)Nc1ccc(Cl)cc1Cl | i | i | i | i | 5.4 | i | i
CSC1=NSC2=NC(=O)/C(=C/c3coc4ccc(O)cc4c3=O)C(=N)N12 | i | 55.9 | i | i | i | i | 54.8
N#C/C(=C\c1coc2ccc(O)cc2c1=O)C(=O)Nc1nc2ccccc2s1 | nt | 60 | nt | i | i | i | 64
Cc1ccc(NC(=O)CN(C)S(=O)(=O)c2ccc3[nH]c(=O)oc3c2)c(C)c1 | nt | 63 | nt | i | i | i | 88
SMILES | bIAP activator | mIAP block | bIAP inh | hIAP act | mIAP act | hIAP block | mIAP inh conf
CC(=O)NCc1ccc(-c2csc(NC(=O)CCc3nc4ccccc4c(=O)[nH]3)n2)s1 | nt | 46 | nt | i | i | i | 45
CCNc1ccc(C(=O)OCC(=O)NCc2ccccc2Cl)cc1[N+](=O)[O-] | i | i | i | i | i | i | nt
Cc1cc(Cn2nc(-c3ccccc3)cc2C(=O)NCc2cccc(Br)c2)on1 | nt | i | nt | i | 3.99 | i | i
N#CC1=C(N)C2=C(N3CCCCC3)CCCC2C1(C#N)C#N (stereo not given) | i | i | nt | i | i | i | 40
COc1cccc(NC(=O)Nc2ccc3c(c2)CCC3)c1 | nt | i | nt | i | 4.4 | i | i
O=C(CCNS(=O)(=O)c1ccc2[nH]c(=O)oc2c1)Nc1ccccc1 | nt | 41.1 | nt | i | i | i | 54.5
O=C(O)CCCN1C(=O)/C(=C/C=C/c2ccco2)SC1=S | nt | 68 | nt | i | i | i | 69
Nc1c(C(=O)Nc2ccccc2)c2nc3ccccc3nc2n1CCCN1CCOCC1 | nt | i | nt | i | i | i | nt
CCCCCCn1ccc(=N)cc1 | i | i | i | i | i | i | nt
COc1ccc(NS(=O)(=O)c2ccc3oc(SCc4ccc(F)cc4)nc3c2)cc1 | i | i | i | i | i | i | nt
O=C(NCCc1ccc(Cl)cc1)C1CCC(CNc2nc(=S)[nH]c3ccccc23)CC1 (stereo not given) | i | i | i | i | i | i | nt
COC(=O)c1ccccc1NCc1cc(=O)oc2cc(O)c(O)cc12 | nt | 44 | nt | i | i | i | 44
O=[N+]([O-])c1cccc(-c2nc(Oc3ccc(Cl)cc3)c3ccccc3n2)c1 | i | nt | i | nt | nt | nt | nt
CCN1/C(=C\c2ccc3cc(C)ccc3[n+]2CC)Sc2cc(C)c(C)cc21 | i | nt | i | nt | nt | nt | nt
CC1Cc2ccccc2N1S(=O)(=O)c1cccs1 (stereo not given) | i | i | i | i | i | i | nt
CCOC(=O)c1ccc(NC(=S)NC(=O)C2CCCC2)cc1 | nt | i | nt | i | i | i | nt
CN1CCN(S(=O)(=O)c2cccc(C#N)c2)C(c2ccccc2)C1 (stereo not given) | nt | i | nt | i | i | i | nt
CCCNC(=O)c1ccc2c(=O)n(Cc3ccco3)c(=S)[nH]c2c1 | i | 64 | i | i | i | i | 66
O=C(O)CC(C(=O)O)N1C(=O)/C(=C/c2ccc(-c3nc4ccccc4s3)o2)SC1=S (stereo not given) | i | 63 | i | i | i | i | 62
O=C(CN1CCN(C/C=C/c2ccccc2)CC1)NCc1ccc(Cl)cc1 | nt | i | nt | i | i | i | nt
Cc1ccccc1OCC(O)Cn1c(=N)n(CCN2CCOCC2)c2ccccc21 (stereo not given) | i | i | i | i | i | i | nt
Cc1nnc(NC(=O)CSc2nnc(C)c(=O)n2N)s1 | nt | i | nt | i | i | i | nt
CC1CC(=O)c2c(cc3c(-c4c(O)cc(O)c5c(O)c6c(cc45)OC(C)CC6=O)c(O)cc(O)c3c2O)O1 (stereo not given) | i | 41.7 | i | i | i | i | 67.6
COc1ccc(C2=CC(=O)C[C@H](c3ccc(Cl)cc3)C2)cn1 | nt | i | nt | i | i | i | nt
CCOC(=O)Cn1c(=O)c2c(nc3n2CC(C)CN3Cc2ccccc2)n(C)c1=O (stereo not given) | nt | i | nt | i | i | i | nt
COc1ccccc1NS(=O)(=O)c1cccc(NC(=O)Nc2ccc(Cl)cc2)c1 | i | i | i | i | 2.1 | i | i
O=C(O)C1Nc2c(O)cccc2C2C=CCC12 (stereo not given) | i | 74 | i | i | i | i | 86
O=C(Nc1cccc(F)c1)c1ccc(-c2ccccc2C(F)(F)F)o1 | i | nt | i | nt | nt | nt | nt
O=C(Nc1ccc(F)cc1)Nc1cc(S(=O)(=O)N2CCOCC2)ccc1N1CCCC1 | i | i | i | i | i | i | nt
CN(Cc1ccccc1)C(=O)COC(=O)C1CCN(S(=O)(=O)c2ccc(Cl)c(C(F)(F)F)c2)CC1 | nt | i | nt | i | i | i | nt
